Bioassay records: PubChem BioAssay, Broad Institute
The full list was thinned out, with hits kept by preference.
CDK5 p35 inh – CDK5/p35 (human) kinase inhibition; inhibition, % at 10 µM; Q00535+Q15078; 0.01% of 330,000 active; Recombinant CDK5/p35, ADP-Glo luminescence, 60 min; AID 488839;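 active = highest replicate inhibition of at least 50% and at least 75% of replicates reaching 50%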;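 note: plate controls were DMSO neutral control for no effect and GW8510 at 10 µM for full effect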
Target sequence (Q00535 whole entry, looked up): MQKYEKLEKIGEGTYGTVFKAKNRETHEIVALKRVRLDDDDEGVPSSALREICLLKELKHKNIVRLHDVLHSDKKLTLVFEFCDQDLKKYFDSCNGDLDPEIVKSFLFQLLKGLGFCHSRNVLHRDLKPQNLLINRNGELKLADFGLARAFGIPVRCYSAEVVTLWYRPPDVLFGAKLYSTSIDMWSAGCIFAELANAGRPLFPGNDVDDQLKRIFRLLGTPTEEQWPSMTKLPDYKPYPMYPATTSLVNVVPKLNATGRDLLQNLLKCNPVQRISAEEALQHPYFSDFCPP
Target sequence (Q15078 whole entry, looked up): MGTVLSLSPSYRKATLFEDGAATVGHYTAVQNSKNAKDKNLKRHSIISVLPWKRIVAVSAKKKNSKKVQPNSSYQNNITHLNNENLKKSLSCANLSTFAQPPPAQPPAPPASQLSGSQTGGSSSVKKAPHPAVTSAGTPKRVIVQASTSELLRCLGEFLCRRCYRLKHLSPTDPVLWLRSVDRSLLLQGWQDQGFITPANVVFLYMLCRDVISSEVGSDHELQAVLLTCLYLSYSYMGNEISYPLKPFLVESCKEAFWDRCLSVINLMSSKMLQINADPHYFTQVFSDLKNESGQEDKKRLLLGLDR
GSK3beta inhib – inhibitors of human GSK3beta kinase; 0.038% of 300,000 active; activity score (negative = inhibition), % at 10 µM; P49841; GST-GSK3beta kinase, ADP-Glo luminescence, 60 min; active compounds read low;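 active = more than half of replicate wells score below -50%, meaning over 50% inhibition versus plate controls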;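 note: 0% = median DMSO wells and -100% = median GW8510 positive control wells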
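Test system: GST-fused GSK3beta enzyme, cell-free | Quantity: 1.6 ng GST-GSK3beta enzyme per well | Reagent: 25 µM ATP with peptide substrate | Schedule: 60 min enzyme reaction, room temperature | Signal: Luminescent ADP-Glo measurement of ADP formed | Read-out basis: Score relative to plate controls | Control set: DMSO and 20 µM GW8510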
Dyrk1A ADPGlo – blocks rat Dyrk1A kinase activity | Q63470 | inhibition, % at 12.5 µM | 0.43% of 310,000 active | AID 504441 | ADP-Glo luminescence, NFATc1 peptide; in the data active = inhibition above about 50%;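 note: plate controls were vehicle with enzyme for no effect and no enzyme for full effect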
STK33 kinase inh – inhibitors of human STK33 kinase; Q9BYT3; purified STK33, MBP phosphorylation, ADP-Glo luminescence; inhibition, % at 10 µM; 0.073% of 320,000 active;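 active = inhibition at or above 25%, using the most active replicate where run in duplicate; inactive = inhibition below 25%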
GSK3 alpha inh – human GSK-3 alpha kinase inhibition; P49840; ADP-Glo luminescence, 60 min; inhibition, % at 10 µM; 0.1% of 320,000 active;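 active = more than half of replicates show inhibition above 20%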;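 note: GST-tagged GSK-3 alpha with peptide substrate and 25 µM ATP; 0% = DMSO neutral wells and 100% = GW8510 positive control wells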
The depositor's hits bear a star.

`CC[N+](C)(C)CC/C=C1/c2ccccc2Sc2ccc(Cl)cc21` gave GSK3beta inhib -5.4, STK33 kinase inh -0.8 and GSK3 alpha inh -0.3.
`CN1CCN(c2nc(-c3ccccc3O)nc3ccccc23)CC1` gave CDK5 p35 inh -0.2, GSK3beta inhib -1.2, Dyrk1A ADPGlo -0.9, STK33 kinase inh 32.2* and GSK3 alpha inh 4.8.
Screening Cc1cc(C(=O)O)ccc1N=Cc1c(O)ccc2ccccc12 returned CDK5 p35 inh 0.4, GSK3beta inhib 1.2, STK33 kinase inh 26.1* and GSK3 alpha inh -0.5.
COc1cccc2cc(C(=O)CS(=O)(=O)c3ccc(C)cc3)c(=O)oc12 was read as CDK5 p35 inh -2.0, GSK3beta inhib -54.1*, Dyrk1A ADPGlo 3.7, STK33 kinase inh -1.1 and GSK3 alpha inh -2.7.
For Cc1cc(N)n(-c2ccc(Oc3ccccc3)c(S(=O)(=O)O)c2)n1 the results were CDK5 p35 inh -6.5, GSK3beta inhib 3.0 and Dyrk1A ADPGlo -5.9.
Cc1ccc(CNC(=O)C2CCN(S(=O)(=O)c3cccc4nonc34)CC2)cc1 was read as CDK5 p35 inh -0.8, GSK3beta inhib 5.1, Dyrk1A ADPGlo -2.5, STK33 kinase inh -0.9 and GSK3 alpha inh -2.0.
`CN1CCCC1CCNc1ccc2oc3ccccc3c(=O)c2c1` (stereo unspecified) gave GSK3beta inhib -1.3, STK33 kinase inh 39.2* and GSK3 alpha inh 3.0.
For COc1ccccc1N=c1oc2cc(O)ccc2cc1C(=O)NCC1CCCO1 (stereo unspecified) the results were CDK5 p35 inh 0.2, GSK3beta inhib 0.9, Dyrk1A ADPGlo -3.4, STK33 kinase inh -3.1 and GSK3 alpha inh 0.2.
Screening CC(=O)Nc1cc(OC(C)=O)c2nonc2c1OC(C)=O returned CDK5 p35 inh -2.3, STK33 kinase inh 2.4 and GSK3 alpha inh 68.3*.
For CC1(C(=O)OCC(=O)Nc2ccc3ccccc3c2)CC1(Cl)Cl (stereo unspecified) the results were CDK5 p35 inh 0.6, GSK3beta inhib 2.1, Dyrk1A ADPGlo 20.7, STK33 kinase inh 1.2 and GSK3 alpha inh -2.1.
`O=C(NC(=S)Nc1ccc(Cl)c(C(=O)O)c1)c1cccc(COc2ccccc2)c1` gave CDK5 p35 inh 0.2, GSK3beta inhib 0.3, Dyrk1A ADPGlo -4.9, STK33 kinase inh -6.2 and GSK3 alpha inh -4.7.
`O=S(=O)(NCCc1ccc(F)cc1)c1ccc(F)cc1Br` gave CDK5 p35 inh -2.7 and Dyrk1A ADPGlo -1.6.
Screening Cn1c(N=Nc2ccccc2)nc2ccccc21 returned CDK5 p35 inh 38.4, GSK3beta inhib -22.3, Dyrk1A ADPGlo 28.6, STK33 kinase inh 34.2* and GSK3 alpha inh 27.1.
`Cc1cccc(C)c1NC(=O)CCCn1nc(C)c2c(C)n(-c3ccccc3)nc2c1=O` gave CDK5 p35 inh 1.1, GSK3beta inhib 4.4, Dyrk1A ADPGlo -0.6, STK33 kinase inh -0.8 and GSK3 alpha inh 0.0.
For Cc1ccc(C(=O)/C=C/NNC(=O)c2ccccc2O)cc1 the results were CDK5 p35 inh 1.2, Dyrk1A ADPGlo -3.4, STK33 kinase inh -1.2 and GSK3 alpha inh 1.2.
Screening c1ccc(CSc2nnc(-c3ccncc3)o2)cc1 returned CDK5 p35 inh 6.7, GSK3beta inhib 0.7, Dyrk1A ADPGlo 25.5, STK33 kinase inh 0.0 and GSK3 alpha inh 66.8*.
`O=C(CSc1ccccc1)N1CCCC(N2CCN(c3ccc(F)cc3)CC2)C1` (stereo unspecified) gave CDK5 p35 inh -0.6, GSK3beta inhib -0.2, Dyrk1A ADPGlo -3.1, STK33 kinase inh -0.8 and GSK3 alpha inh 1.7.
Cc1ccc(N2CC(C(=O)Nc3ncc([N+](=O)[O-])s3)CC2=O)cc1 (stereo unspecified) was read as CDK5 p35 inh 1.0, GSK3beta inhib -22.3, Dyrk1A ADPGlo -2.1, STK33 kinase inh -0.5 and GSK3 alpha inh 50.9*.
Screening O=C(O)CCC1c2cc3c4cc2OC2Oc5cc6c(cc51)C(CCC(=O)O)c1cc5c7cc1OC(O6)c1cc6cc(c1)Oc1cc(cc(C(=O)O)c1)Oc1cc8cc(c1)C(Oc1cc(c(cc1C5CCC(=O)O)C3CCC(=O)O)OC(O4)c1cc(cc(c1)Oc1cc(cc(C(=O)O)c1)O8)Oc1cc(cc(C(=O)O)c1)Oc1cc(cc2c1)Oc1cc(cc(C(=O)O)c1)O6)O7 (stereo unspecified) returned GSK3beta inhib 1.6, STK33 kinase inh 30.0* and GSK3 alpha inh -305.1.
Screening NC(N)=NC(=O)c1nc(Cl)c(N2CCCCCC2)nc1N returned CDK5 p35 inh 0.5, Dyrk1A ADPGlo 11.1, STK33 kinase inh -0.4 and GSK3 alpha inh 3.5.
Screening CNC(=O)c1c[nH]c2ccc(S(=O)(=O)Nc3ccccc3F)cc2c1=O returned CDK5 p35 inh 0.0, GSK3beta inhib -0.6, Dyrk1A ADPGlo -3.0, STK33 kinase inh 46.5* and GSK3 alpha inh -2.4.
`CCC(=O)Nc1cccc(-c2cn3ccccc3n2)c1` gave CDK5 p35 inh -1.0, GSK3beta inhib 3.9, Dyrk1A ADPGlo 3.2, STK33 kinase inh -1.0 and GSK3 alpha inh 2.2.
O=C(O)c1cc2ccccc2c(N=Nc2cccnc2)c1O was read as CDK5 p35 inh 1.5, GSK3beta inhib -5.2, Dyrk1A ADPGlo 72.6*, STK33 kinase inh 1.0 and GSK3 alpha inh 0.3.
Screening CC(=O)N(C)c1ccc(N=Cc2c(O)ccc3ccccc23)cc1 returned CDK5 p35 inh 1.2, GSK3beta inhib -1.6, Dyrk1A ADPGlo -4.1, STK33 kinase inh 62.4* and GSK3 alpha inh 0.5.
`CCCCN(CCCC)CCNC(=O)c1cn(CC)c2ccc(S(=O)(=O)N3CCc4ccccc4C3)cc2c1=O` gave CDK5 p35 inh 1.1, GSK3beta inhib 0.7, Dyrk1A ADPGlo -1.0, STK33 kinase inh -0.1 and GSK3 alpha inh 1.6.
For COc1ccc(-c2onc3ccc(C(=O)/C=C/N(C)C)cc23)cc1 the results were CDK5 p35 inh 1.7, GSK3beta inhib -3.6, Dyrk1A ADPGlo 26.4, STK33 kinase inh 31.2* and GSK3 alpha inh -0.4.
Screening CCC(C)N=Cc1c(Nc2ccccc2)nc2c(C)cccn2c1=O (stereo unspecified) returned CDK5 p35 inh -1.0, GSK3beta inhib 0.2, Dyrk1A ADPGlo -5.3, STK33 kinase inh 0.7 and GSK3 alpha inh 0.1.
For NC(=O)C1CCN(C(=O)c2ccc3c(=O)n(Cc4ccco4)c(SCc4ccc([N+](=O)[O-])cc4)nc3c2)CC1 the results were CDK5 p35 inh 0.5, GSK3beta inhib -2.5, Dyrk1A ADPGlo -0.5, STK33 kinase inh -1.8 and GSK3 alpha inh -1.4.
NNC(=O)[C@H](Cc1ccccc1)NC(=O)Nc1ccc2c(c1)OCCO2 was read as CDK5 p35 inh 1.4, GSK3beta inhib -7.8, Dyrk1A ADPGlo -2.8, STK33 kinase inh -1.0 and GSK3 alpha inh -3.2.
`Fc1ccccc1CSc1nnc(-c2ccccc2)o1` gave CDK5 p35 inh -0.8, GSK3beta inhib -2.3, Dyrk1A ADPGlo 4.5, STK33 kinase inh 0.0 and GSK3 alpha inh 3.2.
For CC(=O)C1=C(c2ccc(Br)cc2)C(=O)c2ccccc2C1=O the results were CDK5 p35 inh 0.6, GSK3beta inhib -0.1, Dyrk1A ADPGlo 76.0*, STK33 kinase inh 0.2 and GSK3 alpha inh 0.1.
For CN1CCN(c2nc(-c3ccccc3Cl)nc3ccccc23)CC1 the results were CDK5 p35 inh -1.1, GSK3beta inhib -2.5, Dyrk1A ADPGlo 8.2, STK33 kinase inh -1.2 and GSK3 alpha inh 4.5.
